Experimental data taken from ChEMBL document CHEMBL4396883, “Discovery of CDK5 Inhibitors through Structure-Guided Approach” (ACS Med Chem Lett, 2019).
pKi: −log10 of the molar value. Active and inactive are the calls of the source. The calls are words filed in the database; no cut-off is given here.

Assays:
[1] = target: Cyclin-dependent kinase 5 (Homo sapiens) (UniProt Q00535); test: Inhibition of CDK5 in human MV4-11 cells assessed as increase in p27KIP1 level at 5 to 10 uM measured after 24 hrs incubation by Western blot analysis; type: cell-based
Summary of the method: (§1)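 Cells treated for 24 h; lysates immunoblotted for pAkt (S473), pRB (S780), cyclin D1, p27KIP1, and cleaved caspase 3 and 7 (MOLM-13); at least two independent repeats.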

[2] = target: Cyclin-dependent kinase 5 (Homo sapiens) (UniProt Q00535); test: Inhibition of CDK5 in human MOLM13 cells assessed as increase in p27KIP1 level at 5 to 10 uM measured after 24 hrs incubation by Western blot analysis; type: cell-based; summary of the method: as §1
[3] = target: Cyclin-dependent kinase 5 (Homo sapiens) (UniProt Q00535); test: Inhibition of CDK5 in human MV4-11 cells assessed as decrease in cyclin D1 level at 5 to 10 uM measured after 24 hrs incubation by Western blot analysis; type: cell-based; summary of the method: as §1
[4] = target: Cyclin-dependent kinase 5 (Homo sapiens) (UniProt Q00535); test: Inhibition of CDK5 in human MOLM13 cells assessed as decrease in cyclin D1 level at 5 to 10 uM measured after 24 hrs incubation by Western blot analysis; type: cell-based; summary of the method: as §1
[5] = target: CDK2/Cyclin A2 (Homo sapiens) (UniProt P24941+P20248); test: Inhibition of recombinant full length N-terminal GST tagged human CDK2/CyclinA expressed in baculovirus infected sf9 cells using histone H1 as substrate at 10 uM measured after 30 mins in presence of ATP by ADP-Glo kinase assay relative to control
CDK2/Cyclin A2 = CDK2/Cyclin A2 (Homo sapiens, UniProt P24941); test: Inhibition of recombinant full length N-terminal GST tagged human CDK2/CyclinA expressed in baculovirus infected sf9 cells using histone H1 as substrate measured after 30 mins in presence of ATP by ADP-Glo kinase assay
Summary of the method: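 CDK2/cyclin A kinase inhibition; Ki values from the average of at least two experiments.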

[6] = target: Cyclin-dependent kinase 5/CDK5 activator 1 (Homo sapiens, UniProt Q00535); test: Inhibition of recombinant full length N-terminal GST tagged human CDK5/p25 expressed in baculovirus infected sf9 cells using histone H1 as substrate measured after 60 mins in presence of ATP by ADP-Glo kinase assay; type: cell-based
[7] = target: Cyclin-dependent kinase 1/cyclin B1 (Homo sapiens, UniProt P06493); test: Inhibition of CDK1/CyclinB1 (unknown origin) using histone H1 (GGGPATPKKAKKL) as substrate incubated for 80 mins in presence of ATP by ADP-Glo kinase assay; type: protein-complex assay
[8] = target: Cyclin-dependent kinase 4/cyclin D1 (Homo sapiens, UniProt P11802); test: Inhibition of human recombinant N-terminal GST-tagged CDK4 (S4-E303 residues)/Cyclin D1 (Q4-I295 residues) expressed in sf9 cells using RB-CTF as substrate incubated for 90 mins in presence of ATP by ADP-Glo kinase assay
CDK9/cyclin T1 = CDK9/cyclin T1 (Homo sapiens, UniProt P50750); test: Inhibition of human recombinant full length N-terminal GST His6 fused CDK9 (M1 to F372 residues/ N-terminal His6 tagged Cyclin T1 (M1 to K726 residues) expressed in sf9 cells using RBER-IRStide as substrate incubated for 90 mins in presence of ATP by ADP-Glo kinase assay
[9] = target: Cyclin-dependent kinase 2/cyclin E1 (Homo sapiens, UniProt P24941); test: Inhibition of CDK2/Cyclin E (unknown origin) incubated for 30 to 120 mins in presence of ATP by ADP-Glo kinase assay; type: protein-complex assay
CDK7/Cyclin H/MNAT1 = CDK7/Cyclin H/MNAT1 (Homo sapiens, UniProt P50613); test: Inhibition of CDK7/cyclinH/MAT1 (unknown origin) using RBER-IRStide as substrate incubated for 120 mins in presence of ATP by ADP-Glo kinase assay; type: protein-complex assay
MV4-11 [10] = test: Antiproliferative activity against human MV4-11 cells assessed as growth inhibition measured after 72 hrs by resazurin assay; type: functional; conditions: MV4-11, 72 h
Summary of the method: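 Leukemia cells exposed to compound for 72 h; viability read by resazurin reduction. GI50 (concentration giving 50% inhibition of proliferation) reported as mean ± SD of three independent experiments.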

MOLM-13 [11] = test: Induction of apoptosis in human MOLM13 cells assessed as early apoptotic cells at 2.5 uM measured after 24 hrs by Annexin V-FITC/PI staining based flow cytometry (reference value: 3.38%); type: functional
MOLM-13 [12] = test: Induction of apoptosis in human MOLM13 cells assessed as early apoptotic cells at 10 uM measured after 24 hrs by Annexin V-FITC/PI staining based flow cytometry (reference value: 3.38%); type: functional
[13] = target: Cyclin-dependent kinase 5 (Homo sapiens) (UniProt Q00535); test: Inhibition of CDK5 in human MOLM13 cells assessed as increase in caspase3/7 activity at 2.5 to 10 uM measured after 24 hrs by caspase-3/7 glo assay; type: cell-based
Summary of the method: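 MOLM-13 cells treated 24 h; caspase-3/7 activity measured with […]; at least two independent experiments, values given as mean.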

[14] = target: Cyclin-dependent kinase 5 (Homo sapiens) (UniProt Q00535); test: Inhibition of CDK5 in human MOLM13 cells assessed as decrease in phosphorylated RB protein level at 5 to 10 uM measured after 24 hrs incubation by Western blot analysis; type: cell-based; summary of the method: as §1
[15] = target: Cyclin-dependent kinase 5 (Homo sapiens) (UniProt Q00535); test: Inhibition of CDK5 in human MOLM13 cells assessed as decrease in phosphorylated Akt protein level at 5 to 10 uM measured after 24 hrs incubation by Western blot analysis; type: cell-based; summary of the method: as §1
MV4-11 [16] = test: Cell cycle arrest in human MV4-11 cells assessed as accumulation at G1 phase at 2.5 to 10 uM measured after 24 hrs by propidium iodide staining based flow cytometry analysis; type: functional
Summary of the method: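 MV4-11 cells treated 24 h at 2.5 and 10 μM; cell-cycle phase distribution (sub-G1, G1, S, G2/M) by flow cytometry; at least two independent experiments, numerical data as mean value.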

[17] = target: Cyclin-dependent kinase 5 (Homo sapiens) (UniProt Q00535); test: Inhibition of CDK5 in human MV4-11 cells assessed as decrease in phosphorylated Akt protein level at 5 to 10 uM measured after 24 hrs incubation by Western blot analysis; type: cell-based; summary of the method: as §1
[18] = target: Cyclin-dependent kinase 5 (Homo sapiens) (UniProt Q00535); test: Inhibition of CDK5 in human MV4-11 cells assessed as decrease in phosphorylated RB protein level at 5 to 10 uM measured after 24 hrs incubation by Western blot analysis; type: cell-based; summary of the method: as §1
[19] = target: Cyclin-dependent kinase 5 (Homo sapiens) (UniProt Q00535); test: Inhibition of CDK5 in human MV4-11 cells assessed as decrease in FAK phosphorylation at S732 measured after 24 hrs by Western blot analysis; type: cell-based
Summary of the method: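 MV4-11 AML cells incubated 24 h with compound across a concentration series; cellular CDK5 activity followed by Western blot of FAK phosphorylation at Ser732.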

[20] = target: Cyclin-dependent kinase 5 (Homo sapiens) (UniProt Q00535); test: Inhibition of CDK5 in human MOLM13 cells assessed as increase in cleaved caspase 3 level at 5 to 10 uM measured after 24 hrs by western blot analysis; type: cell-based; summary of the method: as §1
[21] = target: Cyclin-dependent kinase 5 (Homo sapiens) (UniProt Q00535); test: Inhibition of CDK5 in human MOLM13 cells assessed as increase in cleaved caspase 7 level at 5 to 10 uM measured after 24 hrs by western blot analysis; type: cell-based; summary of the method: as §1
[22] = target: Cyclin-dependent kinase 5 (Homo sapiens) (UniProt Q00535); test: Inhibition of CDK5 in human MOLM13 cells assessed as decrease in p21CIP1 level at 5 to 10 uM measured after 24 hrs by western blot analysis; type: cell-based
MOLM-13 (Homo sapiens) = test: Cell cycle arrest in human MOLM-13 cells assessed as accumulation at sub G1 phase at 10 uM measured after 24 hrs by propidium iodide staining based flow cytometry analysis

Sequence of Cyclin-dependent kinase 5 (Homo sapiens) (Q00535 whole entry, looked up): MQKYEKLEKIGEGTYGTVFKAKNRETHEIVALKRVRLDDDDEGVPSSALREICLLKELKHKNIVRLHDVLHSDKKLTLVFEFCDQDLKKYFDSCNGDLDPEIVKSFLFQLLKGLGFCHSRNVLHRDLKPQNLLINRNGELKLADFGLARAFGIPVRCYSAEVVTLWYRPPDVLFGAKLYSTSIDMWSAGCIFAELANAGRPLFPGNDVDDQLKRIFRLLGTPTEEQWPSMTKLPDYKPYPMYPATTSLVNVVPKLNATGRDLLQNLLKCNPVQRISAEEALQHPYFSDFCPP
Sequence of CDK9/cyclin T1 (O60563 whole entry, the tested form may be a part): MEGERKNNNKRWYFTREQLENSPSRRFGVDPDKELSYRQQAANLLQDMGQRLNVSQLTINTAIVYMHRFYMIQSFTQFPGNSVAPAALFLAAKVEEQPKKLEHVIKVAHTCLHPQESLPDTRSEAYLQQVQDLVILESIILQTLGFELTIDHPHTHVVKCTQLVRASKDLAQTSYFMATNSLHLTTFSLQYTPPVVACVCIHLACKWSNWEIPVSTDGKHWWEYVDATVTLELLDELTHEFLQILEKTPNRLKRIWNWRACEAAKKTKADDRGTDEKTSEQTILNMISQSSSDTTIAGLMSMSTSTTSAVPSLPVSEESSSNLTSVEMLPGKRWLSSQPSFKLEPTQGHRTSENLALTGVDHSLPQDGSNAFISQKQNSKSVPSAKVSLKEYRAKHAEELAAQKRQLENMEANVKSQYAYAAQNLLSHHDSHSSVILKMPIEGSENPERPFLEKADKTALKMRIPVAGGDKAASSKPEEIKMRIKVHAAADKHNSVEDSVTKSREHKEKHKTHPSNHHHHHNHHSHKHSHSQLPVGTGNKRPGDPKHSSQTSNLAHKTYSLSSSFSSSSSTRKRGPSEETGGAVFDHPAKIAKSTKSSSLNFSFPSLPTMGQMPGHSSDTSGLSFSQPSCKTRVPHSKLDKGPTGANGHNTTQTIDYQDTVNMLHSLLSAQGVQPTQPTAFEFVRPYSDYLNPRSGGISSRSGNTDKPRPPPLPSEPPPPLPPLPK
Sequence of CDK9/cyclin T1 (P50750 whole entry, the tested form may be a part): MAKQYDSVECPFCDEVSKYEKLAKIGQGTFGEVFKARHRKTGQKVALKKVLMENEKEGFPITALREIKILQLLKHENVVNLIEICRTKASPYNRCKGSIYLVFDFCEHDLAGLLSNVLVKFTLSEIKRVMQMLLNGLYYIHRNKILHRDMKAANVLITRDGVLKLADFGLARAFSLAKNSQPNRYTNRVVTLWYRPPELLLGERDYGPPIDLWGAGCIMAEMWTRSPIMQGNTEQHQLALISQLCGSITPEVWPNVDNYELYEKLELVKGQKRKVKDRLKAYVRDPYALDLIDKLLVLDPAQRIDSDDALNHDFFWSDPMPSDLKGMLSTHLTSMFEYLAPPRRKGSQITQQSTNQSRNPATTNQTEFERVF
Sequence of Cyclin-dependent kinase 1/cyclin B1 (P06493 whole entry, the tested form may be a part): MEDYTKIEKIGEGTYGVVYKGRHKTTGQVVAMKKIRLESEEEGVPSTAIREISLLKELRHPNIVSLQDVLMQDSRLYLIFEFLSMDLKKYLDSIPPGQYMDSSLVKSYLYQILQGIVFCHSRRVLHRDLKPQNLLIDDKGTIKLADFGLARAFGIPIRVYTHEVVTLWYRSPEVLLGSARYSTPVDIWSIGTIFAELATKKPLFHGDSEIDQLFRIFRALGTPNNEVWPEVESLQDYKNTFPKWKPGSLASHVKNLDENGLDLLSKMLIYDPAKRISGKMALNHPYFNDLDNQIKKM
Sequence of Cyclin-dependent kinase 1/cyclin B1 (P14635 whole entry, further chain, the tested form may be a part): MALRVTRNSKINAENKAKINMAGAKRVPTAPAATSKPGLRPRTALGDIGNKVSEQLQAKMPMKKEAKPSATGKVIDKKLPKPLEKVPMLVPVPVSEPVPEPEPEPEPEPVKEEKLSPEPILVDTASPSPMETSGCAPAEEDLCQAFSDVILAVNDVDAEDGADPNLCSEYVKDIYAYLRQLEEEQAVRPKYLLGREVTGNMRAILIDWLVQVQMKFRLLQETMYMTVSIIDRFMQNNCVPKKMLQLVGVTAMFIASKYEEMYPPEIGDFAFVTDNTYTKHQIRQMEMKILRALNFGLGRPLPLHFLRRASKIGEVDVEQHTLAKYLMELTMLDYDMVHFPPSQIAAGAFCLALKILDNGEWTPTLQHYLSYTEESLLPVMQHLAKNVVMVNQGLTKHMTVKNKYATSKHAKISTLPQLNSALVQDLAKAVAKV
Sequence of Cyclin-dependent kinase 4/cyclin D1 (P11802 whole entry, the tested form may be a part): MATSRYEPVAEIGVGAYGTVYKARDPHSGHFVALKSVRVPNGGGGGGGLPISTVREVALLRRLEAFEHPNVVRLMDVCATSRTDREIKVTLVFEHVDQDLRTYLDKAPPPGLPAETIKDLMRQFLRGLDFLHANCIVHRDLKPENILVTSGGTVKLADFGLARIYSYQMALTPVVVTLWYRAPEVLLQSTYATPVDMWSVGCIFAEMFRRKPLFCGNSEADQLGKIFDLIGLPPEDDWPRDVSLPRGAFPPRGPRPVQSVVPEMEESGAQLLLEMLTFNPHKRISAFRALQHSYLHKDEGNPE
Sequence of Cyclin-dependent kinase 4/cyclin D1 (P24385 whole entry, further chain, the tested form may be a part): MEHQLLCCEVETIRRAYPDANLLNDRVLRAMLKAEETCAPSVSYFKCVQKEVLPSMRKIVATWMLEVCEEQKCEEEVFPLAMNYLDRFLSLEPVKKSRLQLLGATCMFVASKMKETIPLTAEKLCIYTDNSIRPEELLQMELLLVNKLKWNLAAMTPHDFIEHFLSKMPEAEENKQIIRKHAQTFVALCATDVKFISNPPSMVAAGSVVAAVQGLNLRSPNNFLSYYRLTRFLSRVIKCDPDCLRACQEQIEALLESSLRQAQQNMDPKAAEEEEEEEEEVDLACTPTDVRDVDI
Sequence of Cyclin-dependent kinase 5/CDK5 activator 1 (Q00535 whole entry): as the sequence (Q00535 whole entry, looked up) above
Sequence of Cyclin-dependent kinase 5/CDK5 activator 1 (Q15078 whole entry, further chain): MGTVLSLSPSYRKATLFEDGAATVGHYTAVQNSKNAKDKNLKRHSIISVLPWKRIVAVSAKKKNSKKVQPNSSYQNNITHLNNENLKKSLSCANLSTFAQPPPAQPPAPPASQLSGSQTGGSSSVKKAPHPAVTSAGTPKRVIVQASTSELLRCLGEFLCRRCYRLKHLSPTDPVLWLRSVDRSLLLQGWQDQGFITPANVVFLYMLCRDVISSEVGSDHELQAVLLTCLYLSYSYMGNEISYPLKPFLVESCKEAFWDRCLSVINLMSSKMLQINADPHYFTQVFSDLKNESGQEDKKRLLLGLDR
Sequence of CDK7/Cyclin H/MNAT1 (P51946 whole entry): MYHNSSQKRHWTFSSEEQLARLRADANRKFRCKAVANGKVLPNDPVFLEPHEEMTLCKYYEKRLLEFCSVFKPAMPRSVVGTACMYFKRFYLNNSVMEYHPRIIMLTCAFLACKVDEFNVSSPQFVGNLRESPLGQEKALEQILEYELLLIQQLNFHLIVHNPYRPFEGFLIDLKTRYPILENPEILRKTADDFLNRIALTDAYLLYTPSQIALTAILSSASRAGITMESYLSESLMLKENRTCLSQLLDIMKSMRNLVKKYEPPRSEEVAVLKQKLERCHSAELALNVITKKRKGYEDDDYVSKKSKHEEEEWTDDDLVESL
Sequence of CDK7/Cyclin H/MNAT1 (P50613 whole entry): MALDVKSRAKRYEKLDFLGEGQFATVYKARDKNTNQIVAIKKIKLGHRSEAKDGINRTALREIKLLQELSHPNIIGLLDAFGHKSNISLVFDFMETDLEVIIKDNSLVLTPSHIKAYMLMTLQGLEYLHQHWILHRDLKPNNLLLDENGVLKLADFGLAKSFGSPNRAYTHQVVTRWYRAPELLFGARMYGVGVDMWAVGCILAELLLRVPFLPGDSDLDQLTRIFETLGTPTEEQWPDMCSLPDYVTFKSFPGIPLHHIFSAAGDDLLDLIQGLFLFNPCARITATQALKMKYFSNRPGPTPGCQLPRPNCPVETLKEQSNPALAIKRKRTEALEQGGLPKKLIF
Sequence of CDK7/Cyclin H/MNAT1 (P51948 whole entry, further chain): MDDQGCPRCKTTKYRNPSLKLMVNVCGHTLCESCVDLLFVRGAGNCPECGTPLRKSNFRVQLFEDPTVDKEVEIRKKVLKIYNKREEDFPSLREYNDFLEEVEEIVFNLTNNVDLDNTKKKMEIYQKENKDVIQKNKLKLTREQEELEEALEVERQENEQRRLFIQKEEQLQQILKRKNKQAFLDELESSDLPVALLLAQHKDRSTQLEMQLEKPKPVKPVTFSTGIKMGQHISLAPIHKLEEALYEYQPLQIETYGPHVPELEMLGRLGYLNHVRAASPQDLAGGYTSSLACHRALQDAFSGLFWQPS

Compound	Activity [1]	Activity [2]	inhibition [3]	inhibition [4]	inhibition [5] [%]	pKi (CDK2/Cyclin A2)	pKi [6]	pKi [7]	pKi [8]	pKi (CDK9/cyclin T1)	pKi [9]	pKi (CDK7/Cyclin H/MNAT1)	GI50 (MV4-11 [10]) [nM]	Activity (MOLM-13 [11]) [%]	Activity (MOLM-13 [12]) [%]	Activity [13]	inhibition [14]	inhibition [15]	Activity (MV4-11 [16])	inhibition [17]	also measured
Cc1cccc(Nc2ncc3c(n2)CCCC3)c1	Active	Active	Active	Active	72	5.48	6.10	5.63	< 5.30	< 5.30	< 5.30	< 5.30	3290	8.31	30.11	Active	Active	Active	Active	Active	inhibition [18]: Active; inhibition [19]: Dose-dependent effect; Activity [20]: Active; Activity [21]: Active; inhibition [22]: Active; Activity (MOLM-13 (Homo sapiens)): Active
NS(=O)(=O)c1cccc(Nc2ncc3c(n2)CCCC3)c1	Active	Active	Active	Active	95	6.57	6.80	5.58	< 5.30	6.00	6.00	< 5.30	2550	10.05	18.34	Active	Active	Active	Active	Active	inhibition [18]: Active; inhibition [19]: Dose-dependent effect; Activity [20]: Active; Activity [21]: Active; inhibition [22]: Active; Activity (MOLM-13 (Homo sapiens)): Active
